Holding throughout (assay type): functional
One assay relates to Fusarium graminearum. Nature of the assay: Fungicidal activity against Fusarium graminearum assessed as inhibition of mycelial elongation at 50 ug/mL incubated for 48 hr. The procedure, abridged: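 Field isolate of G. zeae taken from crops. A 500 mg/L DMF stock (1 mL) was mixed with 9 mL molten potato glucose agar at 50 °C and poured into plates. A 4 mm mycelial disk was placed on each plate, which was inverted and kept at 28 °C for 48 h. Water served as the blank. Colony radius was measured in triplicate, and inhibition was calculated as (C−T)/C×100%.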

Assay [1] relates to Botryosphaeria berengeriana. Nature of the assay: Fungicidal activity against Botryosphaeria berengeriana assessed as inhibition of mycelial elongation at 50 ug/mL incubated for 48 hr. The procedure, abridged: (§1)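 Poisoned-food plate assay on potato glucose agar: DMF stock of 500 mg/L mixed 1:9 into molten medium at 50 °C, poured and set, then seeded with a 4 mm mycelial disk. Plates inverted, incubated 28 °C for 48 h. Water as blank control. Colony radius (mm) measured, triplicate; inhibition I = [(C − T)/C] × 100% versus control radius. Field isolates from crops.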

Another assay has as its system Rhizoctonia solani. Nature of the assay: Fungicidal activity against Rhizoctonia solani assessed as inhibition of mycelial elongation at 50 ug/mL incubated for 48 hr. The procedure, abridged:
as §1

The test system of the next assay is Botrytis cinerea. Nature of the assay: Fungicidal activity against Botryotinia fuckeliana assessed as inhibition of mycelial elongation at 50 ug/mL incubated for 48 hr. The method in brief:
as §1

For another assay, the system named is Bipolaris maydis. Nature of the assay: Fungicidal activity against Cochliobolus heterostrophus assessed as inhibition of mycelial elongation at 50 ug/mL incubated for 48 hr. The procedure, abridged:
as §1

What is called inhibition is the share of the control response that was lost under treatment.

For the compound `CO/N=C(/C(=O)OC)c1ccccc1CO/N=C/c1c(C)nn(C)c1Oc1ccc(F)cc1`, the inhibition at 50 µg/mL in the assay with Fusarium graminearum was determined as 59.4%; in assay [1], 100%; in the assay on Rhizoctonia solani, 90.2%; in the assay with Botrytis cinerea, 88.5%; with Bipolaris maydis, 86.4%.

Consider `CCCOc1c(/C=N/OCc2ccccc2/C(=N\OC)C(=O)OC)c(C)nn1C`, for which the inhibition at 50 µg/mL in the assay with Fusarium graminearum is 78.4%; in assay [1], 93.8%; in the assay on Rhizoctonia solani, 87.8%; in the assay with Botrytis cinerea, 87.1%; with Bipolaris maydis it was 85%.

On to `CCOc1c(/C=N/OCc2ccccc2/C(=N\OC)C(=O)OC)c(C)nn1C`, for which the inhibition at 50 µg/mL in the assay on Fusarium graminearum was 90.5%; in assay [1], 100%; in the assay on Rhizoctonia solani, 92.5%; with Botrytis cinerea, 96.8%; in the assay with Bipolaris maydis it was 92.6%.

Take `CO/N=C(/C(=O)OC)c1ccccc1CO/N=C/c1c(C)nn(C)c1Oc1ccc(Cl)cc1`: the inhibition at 50 µg/mL in the assay with Fusarium graminearum was 80%; in assay [1] it was 92.6%; in the assay on Rhizoctonia solani, 100%; with Botrytis cinerea it was 100%; with Bipolaris maydis, 92.9%.

Consider `CO/N=C(/C(=O)OC)c1ccccc1CO/N=C/c1c(C)nn(C)c1Oc1ccccc1F`, for which the inhibition at 50 µg/mL in the assay on Fusarium graminearum stood at 50%; in assay [1] it was 88.2%; in the assay on Rhizoctonia solani, 83.7%; with Botrytis cinerea, 84.6%; in the assay with Bipolaris maydis, 68.2%.

Turning to `CO/N=C(/C(=O)OC)c1ccccc1CO/N=C/c1c(C)nn(C)c1Oc1ccc(C)cc1`, the inhibition at 50 µg/mL in the assay with Fusarium graminearum came out at 50%; in assay [1], 88.2%; with Rhizoctonia solani, 90.2%; with Botrytis cinerea it was 80.8%; with Bipolaris maydis it was 72.7%.

`CO/N=C(/C(=O)OC)c1ccccc1CO/N=C/c1c(C)nn(C)c1Oc1cccc([N+](=O)[O-])c1`: the inhibition at 50 µg/mL in the assay with Fusarium graminearum amounted to 62.9%; in assay [1], 77.8%; with Rhizoctonia solani it was 91.6%; in the assay with Botrytis cinerea, 98.8%; with Bipolaris maydis, 64.3%.

Regarding `CO/N=C(/C(=O)OC)c1ccccc1CO/N=C/c1c(C)nn(C)c1OCC(F)(F)F`, the inhibition at 50 µg/mL in the assay with Fusarium graminearum is 80%; in assay [1] it was 95.5%; in the assay on Rhizoctonia solani, 91.8%; in the assay on Botrytis cinerea, 100%; in the assay on Bipolaris maydis it was 90.9%.

On to `CO/N=C(/C(=O)OC)c1ccccc1CO/N=C/c1c(C)nn(C)c1OC`, for which the inhibition at 50 µg/mL in the assay on Fusarium graminearum came out at 79.4%; in assay [1], 100%; in the assay on Rhizoctonia solani it was 82.7%; in the assay with Botrytis cinerea it was 85.4%; in the assay with Bipolaris maydis it was 86.7%.

With `CO/N=C(/C(=O)OC)c1ccccc1COc1ccccc1C` [KRESOXIM-METHYL], the inhibition at 50 µg/mL came out at 96.8% in the assay on Fusarium graminearum; 98.5% in assay [1]; 66.1% in the assay with Rhizoctonia solani; 97.2% in the assay on Botrytis cinerea; 90.6% in the assay on Bipolaris maydis.

`CO/N=C(/C(=O)OC)c1ccccc1CO/N=C/c1c(C)nn(C)c1Oc1cccc(C(F)(F)F)c1`: the inhibition at 50 µg/mL amounted to 68.8% with Fusarium graminearum; 88.2% in assay [1]; 83.7% in the assay with Rhizoctonia solani; 92.3% with Botrytis cinerea; 68.2% in the assay on Bipolaris maydis.

Turning to `CO/N=C(/C(=O)OC)c1ccccc1CO/N=C/c1c(C)nn(C)c1Oc1ccc(Cl)cc1Cl`, the inhibition at 50 µg/mL in the assay on Fusarium graminearum was determined as 88.6%; in assay [1] it was 96.3%; with Rhizoctonia solani, 99%; in the assay with Botrytis cinerea it was 100%; in the assay with Bipolaris maydis, 92.9%.

With `CO/N=C(/C(=O)OC)c1ccccc1CO/N=C/c1c(C)nn(C)c1Oc1ccccc1C`, the inhibition at 50 µg/mL in the assay on Fusarium graminearum amounted to 53.1%; in assay [1], 76.5%; in the assay with Rhizoctonia solani, 83.7%; in the assay with Botrytis cinerea it was 80.8%; in the assay with Bipolaris maydis, 72.7%.

As for `CO/N=C(/C(=O)OC)c1ccccc1CO/N=C/c1c(C)nn(C)c1Oc1cccc(C)c1`, the inhibition at 50 µg/mL in the assay with Fusarium graminearum came to 96.9%; in assay [1] it was 100%; in the assay with Rhizoctonia solani, 88%; in the assay on Botrytis cinerea, 80.8%; with Bipolaris maydis, 81.8%.
